Experimental data published in ChEMBL document CHEMBL1144645, “The discovery of highly selective erbB2 (Her2) inhibitors for the treatment of cancer” (Bioorg Med Chem Lett, 2007).

Experiments:
[1] = target: Epidermal growth factor receptor (Homo sapiens) (UniProt P00533); test: Inhibition of EGFR
[2] = target: Insulin receptor (Homo sapiens) (UniProt P06213); test: Inhibition of IRK
[3] = target: Epidermal growth factor receptor and ErbB2 (HER1 and HER2) (Homo sapiens) (UniProt P04626+P00533); test: Selectivity for erbB2 over EGFR; type: protein assay
Procedure, shortened: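 Cell selectivity: IC50 ratio between two NIH3T3 lines run under identical conditions, one carrying human EGFR and one carrying the EGFR-extracellular/erbB2-intracellular chimera. Each line takes 2 h inhibitor, then 15 min human recombinant EGF. Phosphotyrosine measured with HRP-PY-54 and TMB at 450 nm.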

[4] = target: T1, Receptor tyrosine-protein kinase erbB-2 (Homo sapiens, UniProt P04626); test: Inhibition of erbB2 in NH3T3 cells; type: cell-based
Procedure, shortened: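 NIH3T3 cells expressing a chimera of EGFR extracellular and erbB2 intracellular domains are plated, exposed to inhibitor for 2 h, then stimulated with human recombinant EGF for 15 min. Receptor phosphotyrosine read with HRP-PY-54 antibody and TMB, A450. IC50 is the mean of at least two experiments.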

[5] = target: T1, Receptor tyrosine-protein kinase erbB-2; test: Inhibition of erbB2 expressed in Sf9 cells
Procedure, shortened: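 GST-tagged erbB2 intracellular domain (residues 675–1255) made in baculovirus/Sf9 and purified; ~15 ng enzyme phosphorylates poly(Glu,Tyr) with 1 mM ATP plus inhibitor over 6 min. Phosphotyrosine detected by HRP-PY-54 antibody and TMB, A450. IC50 is the mean of at least two experiments.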

[6] = target: Insulin-like growth factor 1 receptor (Homo sapiens) (UniProt P08069); test: Inhibition of IGF1R
[7] = target: Cyclin-dependent kinase 2 (Homo sapiens) (UniProt P24941); test: Inhibition of CDK2
[8] = target: Tyrosine-protein kinase Lck (Homo sapiens) (UniProt P06239); test: Inhibition of LCK
[9] = target: Cyclin-dependent kinase 5 (Homo sapiens) (UniProt Q00535); test: Inhibition of CDK5
[10] = target: Proto-oncogene tyrosine-protein kinase Src (Homo sapiens) (UniProt P12931); test: Inhibition of cSRC
[11] = target: Protein kinase C alpha type (Homo sapiens) (UniProt P17252); test: Inhibition of PKCalpha
[12] = target: Protein kinase C theta type (Homo sapiens) (UniProt Q04759); test: Inhibition of PKCtheta
[13] = target: Tyrosine-protein kinase Fes/Fps (Homo sapiens) (UniProt P07332); test: Inhibition of FES
[14] = target: T2, Tyrosine-protein kinase JAK3 (Homo sapiens) (UniProt P52333); test: Inhibition of JAK3
T2 sequence (whole entry): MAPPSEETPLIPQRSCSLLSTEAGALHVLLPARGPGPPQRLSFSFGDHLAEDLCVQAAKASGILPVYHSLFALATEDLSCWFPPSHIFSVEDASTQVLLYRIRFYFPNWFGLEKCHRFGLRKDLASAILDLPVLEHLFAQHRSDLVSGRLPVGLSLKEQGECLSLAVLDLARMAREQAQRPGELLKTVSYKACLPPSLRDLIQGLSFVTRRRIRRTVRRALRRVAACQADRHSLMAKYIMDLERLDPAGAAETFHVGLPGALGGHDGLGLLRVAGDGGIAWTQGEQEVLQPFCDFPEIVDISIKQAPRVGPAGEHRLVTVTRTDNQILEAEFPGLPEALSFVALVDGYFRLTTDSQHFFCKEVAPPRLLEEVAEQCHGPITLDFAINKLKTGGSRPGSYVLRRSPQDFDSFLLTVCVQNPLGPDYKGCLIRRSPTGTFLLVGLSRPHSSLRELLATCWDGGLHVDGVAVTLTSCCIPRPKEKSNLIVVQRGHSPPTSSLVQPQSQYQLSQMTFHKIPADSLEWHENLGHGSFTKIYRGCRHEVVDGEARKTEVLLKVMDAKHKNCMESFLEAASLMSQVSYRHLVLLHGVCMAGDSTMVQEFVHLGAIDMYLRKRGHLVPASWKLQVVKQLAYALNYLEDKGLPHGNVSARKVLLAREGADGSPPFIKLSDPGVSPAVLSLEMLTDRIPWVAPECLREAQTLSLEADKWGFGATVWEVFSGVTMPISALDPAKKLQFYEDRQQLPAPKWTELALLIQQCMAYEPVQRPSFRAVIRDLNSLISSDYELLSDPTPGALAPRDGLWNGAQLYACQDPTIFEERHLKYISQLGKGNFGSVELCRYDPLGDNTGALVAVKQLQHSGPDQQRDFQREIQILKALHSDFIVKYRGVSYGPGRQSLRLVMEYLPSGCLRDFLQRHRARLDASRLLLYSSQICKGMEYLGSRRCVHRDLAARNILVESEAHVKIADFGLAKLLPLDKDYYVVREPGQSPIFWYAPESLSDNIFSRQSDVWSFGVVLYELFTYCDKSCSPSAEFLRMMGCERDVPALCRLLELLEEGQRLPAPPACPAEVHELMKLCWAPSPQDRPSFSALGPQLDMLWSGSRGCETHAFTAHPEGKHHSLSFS

[15] = target: Platelet-derived growth factor receptor beta (Homo sapiens) (UniProt P09619); test: Inhibition of PDGFRB
[16] = target: cAMP-dependent protein kinase (PKA) (Homo sapiens) (UniProt P22694+P17612+P22612); test: Inhibition of PKA; type: protein assay
[17] = target: Wee1-like protein kinase (Homo sapiens) (UniProt P30291); test: Inhibition of Wee1
[18] = Permeability from apical to basolateral side of Caco-2 cell membrane; type: ADME, cell-based; settings: human, read-out: permeability

T1 sequence (P04626 whole entry, the tested form may be a part): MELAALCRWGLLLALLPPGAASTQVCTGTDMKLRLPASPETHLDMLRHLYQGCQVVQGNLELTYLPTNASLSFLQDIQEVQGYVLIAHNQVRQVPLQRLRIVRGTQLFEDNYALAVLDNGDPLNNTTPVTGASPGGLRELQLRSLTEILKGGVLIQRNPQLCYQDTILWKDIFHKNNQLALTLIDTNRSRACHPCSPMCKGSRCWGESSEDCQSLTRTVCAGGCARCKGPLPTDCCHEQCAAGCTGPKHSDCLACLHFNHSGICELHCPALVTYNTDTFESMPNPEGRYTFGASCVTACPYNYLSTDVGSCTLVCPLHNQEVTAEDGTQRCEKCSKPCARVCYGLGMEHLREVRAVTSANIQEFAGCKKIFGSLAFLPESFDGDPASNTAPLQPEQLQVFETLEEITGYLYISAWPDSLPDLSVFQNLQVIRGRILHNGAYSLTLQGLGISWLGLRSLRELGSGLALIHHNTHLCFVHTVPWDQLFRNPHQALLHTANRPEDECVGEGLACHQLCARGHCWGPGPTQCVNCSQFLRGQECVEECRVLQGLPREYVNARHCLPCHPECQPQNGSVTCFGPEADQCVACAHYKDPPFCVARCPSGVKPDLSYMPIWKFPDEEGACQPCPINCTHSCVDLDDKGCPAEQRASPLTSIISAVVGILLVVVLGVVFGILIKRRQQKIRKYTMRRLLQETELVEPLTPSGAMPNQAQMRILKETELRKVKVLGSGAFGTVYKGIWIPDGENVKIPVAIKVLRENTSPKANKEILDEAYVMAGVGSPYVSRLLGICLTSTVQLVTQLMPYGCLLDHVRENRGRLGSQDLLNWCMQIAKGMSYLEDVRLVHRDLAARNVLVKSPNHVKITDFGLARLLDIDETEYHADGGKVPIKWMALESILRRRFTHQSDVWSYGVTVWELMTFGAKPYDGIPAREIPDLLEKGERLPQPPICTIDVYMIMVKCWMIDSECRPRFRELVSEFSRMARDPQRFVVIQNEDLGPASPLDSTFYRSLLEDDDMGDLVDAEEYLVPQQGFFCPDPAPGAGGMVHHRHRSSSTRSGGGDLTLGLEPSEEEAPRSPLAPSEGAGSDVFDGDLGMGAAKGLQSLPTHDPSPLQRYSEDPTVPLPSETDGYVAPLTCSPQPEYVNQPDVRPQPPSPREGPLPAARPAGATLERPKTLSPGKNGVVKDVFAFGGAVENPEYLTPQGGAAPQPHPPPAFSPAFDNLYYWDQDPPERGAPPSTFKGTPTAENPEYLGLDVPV
Chain of Tyrosine-protein kinase Lck (Homo sapiens) (P06239 2-509 limits assumed): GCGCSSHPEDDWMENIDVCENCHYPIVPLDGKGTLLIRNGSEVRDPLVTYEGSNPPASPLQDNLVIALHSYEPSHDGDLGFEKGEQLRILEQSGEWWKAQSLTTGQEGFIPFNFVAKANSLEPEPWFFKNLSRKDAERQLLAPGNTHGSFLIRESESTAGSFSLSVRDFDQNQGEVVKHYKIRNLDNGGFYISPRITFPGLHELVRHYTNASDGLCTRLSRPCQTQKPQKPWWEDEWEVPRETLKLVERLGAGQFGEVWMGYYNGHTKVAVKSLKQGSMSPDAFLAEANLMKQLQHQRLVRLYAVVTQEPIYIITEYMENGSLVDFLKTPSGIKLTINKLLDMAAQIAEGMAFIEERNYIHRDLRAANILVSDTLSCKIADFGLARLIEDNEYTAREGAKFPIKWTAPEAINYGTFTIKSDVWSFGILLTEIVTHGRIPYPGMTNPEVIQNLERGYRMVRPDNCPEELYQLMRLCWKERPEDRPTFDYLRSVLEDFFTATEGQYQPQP
Chain of Tyrosine-protein kinase Fes/Fps (Homo sapiens) (P07332 whole entry): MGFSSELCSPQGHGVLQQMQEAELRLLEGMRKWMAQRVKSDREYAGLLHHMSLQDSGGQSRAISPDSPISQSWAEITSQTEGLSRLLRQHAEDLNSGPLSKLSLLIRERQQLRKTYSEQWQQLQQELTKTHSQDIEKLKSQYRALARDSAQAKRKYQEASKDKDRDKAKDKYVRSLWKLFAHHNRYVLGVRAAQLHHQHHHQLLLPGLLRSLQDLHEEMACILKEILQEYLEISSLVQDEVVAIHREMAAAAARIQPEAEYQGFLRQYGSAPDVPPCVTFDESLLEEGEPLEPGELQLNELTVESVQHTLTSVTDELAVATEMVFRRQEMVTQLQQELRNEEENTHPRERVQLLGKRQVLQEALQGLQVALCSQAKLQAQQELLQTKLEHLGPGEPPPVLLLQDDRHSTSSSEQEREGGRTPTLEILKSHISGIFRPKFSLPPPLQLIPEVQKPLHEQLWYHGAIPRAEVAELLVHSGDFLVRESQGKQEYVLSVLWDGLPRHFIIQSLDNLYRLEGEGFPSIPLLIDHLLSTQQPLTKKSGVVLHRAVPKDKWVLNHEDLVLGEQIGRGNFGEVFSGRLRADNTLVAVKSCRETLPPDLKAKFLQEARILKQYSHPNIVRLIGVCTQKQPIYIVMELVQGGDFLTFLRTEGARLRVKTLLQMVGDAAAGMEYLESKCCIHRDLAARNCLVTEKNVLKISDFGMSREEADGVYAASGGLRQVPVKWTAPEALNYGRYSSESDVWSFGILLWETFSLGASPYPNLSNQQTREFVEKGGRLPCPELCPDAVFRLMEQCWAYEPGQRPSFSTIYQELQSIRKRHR
Chain of Protein kinase C theta type (Homo sapiens) (Q04759 whole entry, looked up): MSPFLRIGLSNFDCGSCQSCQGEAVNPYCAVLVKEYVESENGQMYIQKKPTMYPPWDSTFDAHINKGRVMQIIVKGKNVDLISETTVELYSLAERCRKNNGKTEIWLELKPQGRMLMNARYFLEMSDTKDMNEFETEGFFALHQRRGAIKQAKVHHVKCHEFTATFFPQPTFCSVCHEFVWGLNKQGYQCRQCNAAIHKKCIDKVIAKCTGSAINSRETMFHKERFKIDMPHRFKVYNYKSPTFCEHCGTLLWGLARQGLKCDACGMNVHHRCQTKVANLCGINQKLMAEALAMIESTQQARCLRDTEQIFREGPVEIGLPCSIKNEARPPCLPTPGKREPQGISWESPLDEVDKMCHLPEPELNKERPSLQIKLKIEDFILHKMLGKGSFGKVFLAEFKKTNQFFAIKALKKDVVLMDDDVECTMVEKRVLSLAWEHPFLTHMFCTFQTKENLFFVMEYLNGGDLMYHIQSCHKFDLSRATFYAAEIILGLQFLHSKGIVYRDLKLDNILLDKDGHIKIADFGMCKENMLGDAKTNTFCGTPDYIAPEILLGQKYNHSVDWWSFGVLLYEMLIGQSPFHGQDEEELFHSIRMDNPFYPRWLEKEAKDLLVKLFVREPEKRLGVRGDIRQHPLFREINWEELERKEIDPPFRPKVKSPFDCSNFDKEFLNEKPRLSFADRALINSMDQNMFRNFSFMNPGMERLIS
Chain of Platelet-derived growth factor receptor beta (Homo sapiens) (P09619 whole entry): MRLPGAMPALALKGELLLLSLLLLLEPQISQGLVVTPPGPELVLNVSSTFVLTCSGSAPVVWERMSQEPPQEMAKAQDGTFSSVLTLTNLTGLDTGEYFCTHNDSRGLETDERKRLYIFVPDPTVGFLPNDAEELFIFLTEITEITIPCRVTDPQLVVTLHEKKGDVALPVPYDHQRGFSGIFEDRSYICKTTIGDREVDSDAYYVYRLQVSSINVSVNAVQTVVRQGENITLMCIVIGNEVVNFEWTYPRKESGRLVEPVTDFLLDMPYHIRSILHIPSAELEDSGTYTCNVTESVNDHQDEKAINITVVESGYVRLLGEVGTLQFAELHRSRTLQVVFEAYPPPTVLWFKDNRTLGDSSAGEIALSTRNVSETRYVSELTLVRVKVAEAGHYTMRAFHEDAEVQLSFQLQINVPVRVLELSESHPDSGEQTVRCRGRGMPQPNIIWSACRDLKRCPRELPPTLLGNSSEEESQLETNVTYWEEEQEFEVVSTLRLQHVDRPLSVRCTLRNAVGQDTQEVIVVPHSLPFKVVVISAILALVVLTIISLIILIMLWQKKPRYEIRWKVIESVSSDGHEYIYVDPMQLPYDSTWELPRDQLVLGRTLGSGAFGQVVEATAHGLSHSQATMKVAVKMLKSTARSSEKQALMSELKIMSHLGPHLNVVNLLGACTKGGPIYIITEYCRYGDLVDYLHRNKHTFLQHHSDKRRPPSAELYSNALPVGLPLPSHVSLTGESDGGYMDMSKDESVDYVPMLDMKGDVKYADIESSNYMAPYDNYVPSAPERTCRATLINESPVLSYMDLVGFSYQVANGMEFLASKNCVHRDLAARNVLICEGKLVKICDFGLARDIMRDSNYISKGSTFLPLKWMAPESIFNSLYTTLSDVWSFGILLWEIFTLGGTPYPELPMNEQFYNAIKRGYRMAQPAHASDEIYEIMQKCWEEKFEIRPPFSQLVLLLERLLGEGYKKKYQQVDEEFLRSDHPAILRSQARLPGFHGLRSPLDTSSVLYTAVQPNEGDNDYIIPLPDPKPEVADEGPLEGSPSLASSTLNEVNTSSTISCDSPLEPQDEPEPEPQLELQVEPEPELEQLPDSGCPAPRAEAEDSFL

Activity [1]: > 10 µM
Activity [2]: > 10 µM
Selectivity ratio [3]: > 410
IC50 [4]: 24 nM
IC50 [5]: 21 nM
Activity [6]: > 10 µM
Activity [7]: > 10 µM
Activity [8]: > 10 µM
Activity [9]: > 10 µM
Activity [10]: > 10 µM
Activity [11]: > 10 µM
Activity [12]: > 10 µM
Activity [13]: > 10 µM
Activity [14]: > 10 µM
Activity [15]: > 10 µM
Activity [16]: > 10 µM
Activity [17]: > 10 µM
Papp A→B [18]: 15.4 ×10⁻⁶ cm/s
SMILES: Cc1cc(Nc2ncnc3cnc(N4CCOCC4)cc23)ccc1Oc1ccc(C(=O)NCC(C)(C)C)cc1
